Assay results taken from ChEMBL document CHEMBL1123977, “Synthesis, receptor binding, and tissue distribution of (17 alpha,20E)- and (17 alpha,20Z)-21-[125I]iodo-19-norpregna-1,3,5(10), 20-tetraene-3,17-diol ” (1988).

How the values were obtained:
Rattus norvegicus [1] = assay: Mean uptake in uterus 5 hr after intravenous injection of 3 microCi (111 kBq); type: functional
Outline: (§1)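 Immature female Fischer rats (24 days old, 55-60 g), food and water free. 3 μCi (111 kBq) HPLC-purified 125I-labeled steroid given iv via lateral tail vein in 200 μL saline containing 9% ethanol and 1% Tween 80; receptor-saturation group co-injected with 60 μg unlabeled estradiol. Sacrificed at set times; uterus washed with 0.154 M KCl, blotted, weighed, gamma counted against injected reference; expressed as PDK (% dose × kg/g), mean of three rats.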

Rattus norvegicus [2] = assay: In vivo deiodination in 2 hour after administration of compound; type: functional
Outline: (§2)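 In immature female Fischer rats given 3 μCi (111 kBq) of 125I-steroid iv, deiodination was estimated from thyroid PDK at 1, 2 or 5 h, or at 2 h with 60 μg co-injected estradiol. Thyroid uptake after [125I]NaI injection at the same time interval was taken as 100%.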

Rattus norvegicus [3] = assay: Mean uptake in kidneys 2 hr after intravenous injection of 3 microCi (111 kBq) in presence of 60 ug coinjected estradiol; type: functional, Kidney
Outline: (§3)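 Immature female Fischer rats (24 days old, 55-60 g) had free access to food and water. They were warmed under an infrared lamp, then given 200 μL HPLC-purified 125I-labeled steroid (3 μCi, 111 kBq) in saline with 9% ethanol and 1% Tween 80 via the lateral tail vein. Where stated, 60 μg unlabeled estradiol was co-injected. Rats were killed at 1, 2 or 5 h. Tissues were KCl-washed, blotted, weighed and gamma-counted against a reference of the injectate. Results are PDK (% dose × kg/g), mean and SD of three rats.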

Rattus norvegicus [4] = assay: Mean uptake in uterus 2 hr after intravenous injection of 3 microCi (111 kBq); type: functional; outline: as §1
Rattus norvegicus [5] = assay: Mean uptake in blood 5 hr after intravenous injection of 3 microCi (111 kBq); type: functional; outline: as §3
Rattus norvegicus [6] = assay: Mean uptake in spleen 2 hr after intravenous injection of 3 uM Ci (111 kBq) in presence of 60 ug coinjected estradiol; type: functional; outline: as §3
Rattus norvegicus [7] = assay: Mean uptake in liver 2 hr after intravenous injection of 3 microCi (111 kBq) in presence of 60 ug coinjected estradiol; type: functional; outline: as §3
Rattus norvegicus [8] = assay: Mean uptake in liver 5 hr after intravenous injection of 3 microCi (111 kBq); type: functional; outline: as §3
Rattus norvegicus [9] = assay: Mean uptake in thyroid 2 hr after intravenous injection of 3 microCi (111 kBq) in presence of 60 ug coinjected estradiol; type: functional, Thyroid gland; outline: as §3
Rattus norvegicus [10] = assay: Mean uptake in thyroid 1 hr after intravenous injection of 3 microCi (111 kBq) of the compound; type: functional, Thyroid gland; outline: as §3
Rattus norvegicus [11] = assay: Mean uptake in adrenals 5 hr after intravenous injection of 3 microCi (111 kBq); type: functional, Adrenal gland; outline: as §3
Rattus norvegicus [12] = assay: Mean uptake in adrenals 1 hr after intravenous injection of 3 microCi (111 kBq) of the compound; type: functional, Adrenal gland; outline: as §3
Rattus norvegicus [13] = assay: Mean uptake in muscle 1 hr after intravenous injection of 3 microCi (111 kBq) of the compound; type: functional, Muscle tissue; outline: as §3
Rattus norvegicus [14] = assay: Mean uptake in blood 2 hr after intravenous injection of 3 microCi (111 kBq); type: functional; outline: as §3
Rattus norvegicus [15] = assay: Mean uptake in blood 2 hr after intravenous injection of 3 microCi (111 kBq) in presence of 60 ug coinjected estradiol; type: functional; outline: as §3
Rattus norvegicus [16] = assay: Mean uptake in brain 2 hr after intravenous injection of 3 uM Ci (111 kBq) in presence of 60 ug coinjected estradiol; type: functional; outline: as §3
Rattus norvegicus [17] = assay: Mean uptake in ovaries 5 hr after intravenous injection of 3 microCi (111 kBq); type: functional, Female gonad; outline: as §3
Rattus norvegicus [18] = assay: Mean uptake in ovaries 2 hr after intravenous injection of 3 uM Ci (111 kBq) in presence of 60 ug coinjected estradiol; type: functional, Female gonad; outline: as §3
Rattus norvegicus [19] = assay: In vivo deiodination in 2 hour after administration of compound in presence of 60 microg of estradiol; type: functional; outline: as §2
Rattus norvegicus [20] = assay: Mean uptake in brain 1 hr after intravenous injection of 3 microCi (111 kBq) of the compound; type: functional; outline: as §3
Rattus norvegicus [21] = assay: Mean uptake in adrenals 2 hr after intravenous injection of 3 microCi (111 kBq); type: functional, Adrenal gland; outline: as §3
Rattus norvegicus [22] = assay: Mean uptake in ovaries 2 hr after intravenous injection of 3 microCi (111 kBq); type: functional, Female gonad; outline: as §3
Rattus norvegicus [23] = assay: Mean uptake in adrenals 2 hr after intravenous injection of 3 microCi (111 kBq) in presence of 60 ug coinjected estradiol; type: functional, Adrenal gland; outline: as §3
Rattus norvegicus [24] = assay: Mean uptake in brain 2 hr after intravenous injection of 3 microCi (111 kBq); type: functional; outline: as §3
Rattus norvegicus [25] = assay: Mean uptake in spleen 2 hr after intravenous injection of 3 uM Ci (111 kBq); type: functional; outline: as §3
Rattus norvegicus [26] = assay: Mean uptake in kidneys 5 hr after intravenous injection of 3 microCi (111 kBq); type: functional; outline: as §3
Rattus norvegicus [27] = assay: In vivo deiodination in 1 hour after administration of compound; type: functional; outline: as §2
Rattus norvegicus [28] = assay: Mean uptake in muscles 5 hr after intravenous injection of 3 microCi (111 kBq); type: functional, Muscle tissue; outline: as §3
Rattus norvegicus [29] = assay: Mean uptake in lungs 1 hr after intravenous injection of 3 microCi (111 kBq) of the compound; type: functional; outline: as §3
Rattus norvegicus [30] = assay: In vivo deiodination in 5 hr after administration of compound; type: functional; outline: as §2
Rattus norvegicus [31] = assay: Mean uptake in ovaries 1 hr after intravenous injection of 3 microCi (111 kBq) of the compound; type: functional, Female gonad; outline: as §3
Rattus norvegicus [32] = species on record: Rattus norvegicus; assay: Effect of Co-injection with estradiol on the uterus to blood ratio (Co-injected with 60 microg of estradiol (E2)); type: functional
Outline: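 Immature female Fischer rats (24 days, 55-60 g) received 3 μCi (111 kBq) 125I-labelled steroid iv via the lateral tail vein, in 200 μL 9% ethanol-saline with 1% Tween 80, co-injected with 60 μg unlabelled estradiol. Killed at 2 h. Uterus and blood were KCl-washed and gamma-counted as PDK. Ratio is the mean of three rats; % change is versus tracer-only animals.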

Rattus norvegicus [33] = assay: Mean uptake in liver 2 hr after intravenous injection of 3 microCi (111 kBq); type: functional; outline: as §3
Rattus norvegicus [34] = assay: Mean uptake in thyroid 2 hr after intravenous injection of 3 microCi (111 kBq); type: functional, Thyroid gland; outline: as §3
Rattus norvegicus [35] = assay: Mean uptake in spleen 5 hr after intravenous injection of 3 microCi (111 kBq); type: functional; outline: as §3
Rattus norvegicus [36] = assay: Mean uptake in kidneys 2 hr after intravenous injection of 3 microCi (111 kBq); type: functional; outline: as §3
Rattus norvegicus [37] = assay: Mean uptake in lungs 2 hr after intravenous injection of 3 microCi (111 kBq) in presence of 60 ug coinjected estradiol; type: functional; outline: as §3
Rattus norvegicus [38] = assay: Mean uptake in blood 1 hr after intravenous injection of 3 microCi (111 kBq) of the compound; type: functional; outline: as §3
Rattus norvegicus [39] = assay: Mean uptake in lungs 2 hr after intravenous injection of 3 microCi (111 kBq); type: functional; outline: as §3
Rattus norvegicus [40] = assay: Mean uptake in kidneys 1 hr after intravenous injection of 3 microCi (111 kBq) of the compound; type: functional; outline: as §3
Rattus norvegicus [41] = assay: Mean uptake in uterus 2 hr after intravenous injection of 3 uM Ci (111 kBq) in presence of 60 ug coinjected estradiol; type: functional; outline: as §1
Rattus norvegicus [42] = assay: Mean uptake in liver 1 hr after intravenous injection of 3 microCi (111 kBq) of the compound; type: functional; outline: as §3
Rattus norvegicus [43] = assay: Mean uptake in uterus 1 hr after intravenous injection of 3 microCi (111 kBq) of the compound; type: functional; outline: as §3
Rattus norvegicus [44] = assay: Mean uptake in spleen 1 hr after intravenous injection of 3 microCi (111 kBq) of the compound; type: functional; outline: as §3
Rattus norvegicus [45] = assay: Mean uptake in lungs 5 hr after intravenous injection of 3 microCi (111 kBq); type: functional; outline: as §3
Rattus norvegicus [46] = assay: Mean uptake in muscle 2 hr after intravenous injection of 3 microCi (111 kBq); type: functional, Muscle tissue; outline: as §3

What does the source list for C[C@]12CC[C@@H]3c4ccc(O)cc4CC[C@H]3[C@@H]1CC[C@@]2(O)/C=C\[125I]?
PDK (Rattus norvegicus [1]): 106; Deiodination (Rattus norvegicus [2]): 2.8%; PDK (Rattus norvegicus [3]): 29; PDK (Rattus norvegicus [4]): 166; PDK (Rattus norvegicus [5]): 17; PDK (Rattus norvegicus [6]): 10; PDK (Rattus norvegicus [7]): 83; PDK (Rattus norvegicus [8]): 57; PDK (Rattus norvegicus [9]): 4975; PDK (Rattus norvegicus [10]): 2547; PDK (Rattus norvegicus [11]): 23; PDK (Rattus norvegicus [12]): 154; PDK (Rattus norvegicus [13]): 24; PDK (Rattus norvegicus [14]): 12; PDK (Rattus norvegicus [15]): 14; PDK (Rattus norvegicus [16]): 14; PDK (Rattus norvegicus [17]): 50; PDK (Rattus norvegicus [18]): 36; Deiodination (Rattus norvegicus [19]): 3.7%; PDK (Rattus norvegicus [20]): 34; PDK (Rattus norvegicus [21]): 67; PDK (Rattus norvegicus [22]): 85; PDK (Rattus norvegicus [23]): 77; PDK (Rattus norvegicus [24]): 11; PDK (Rattus norvegicus [25]): 11; PDK (Rattus norvegicus [26]): 20; Deiodination (Rattus norvegicus [27]): 3.8%; PDK (Rattus norvegicus [28]): 5; PDK (Rattus norvegicus [29]): 44; Deiodination (Rattus norvegicus [30]): 17%; PDK (Rattus norvegicus [31]): 116; Change (Rattus norvegicus [32]): -78%; Uterus to blood ratio (Rattus norvegicus [32]): 3; PDK (Rattus norvegicus [33]): 84; PDK (Rattus norvegicus [34]): 3718; PDK (Rattus norvegicus [35]): 9; PDK (Rattus norvegicus [36]): 32; PDK (Rattus norvegicus [37]): 26; PDK (Rattus norvegicus [38]): 16; PDK (Rattus norvegicus [39]): 25; PDK (Rattus norvegicus [40]): 58; PDK (Rattus norvegicus [41]): 41; PDK (Rattus norvegicus [42]): 148; PDK (Rattus norvegicus [43]): 228; PDK (Rattus norvegicus [44]): 19; PDK (Rattus norvegicus [45]): 18; PDK (Rattus norvegicus [46]): 10
